The values below come from ChEMBL document CHEMBL1124572, “Synthesis and biological activity of novel carbacyclins having bicyclic substituents on the omega-chain” (J Med Chem, 1989).

Test [1] has as its system Rattus norvegicus. Put plainly: Dose that reduces mean blood pressure by 15 mmHg (peak effect) in rat administered intravenously. In kind it is functional. In a few lines:
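Male Wistar rats (200–300 g) were anesthetized with urethane. Compound was given iv via the femoral vein, and blood pressure was recorded by transducer through a femoral artery catheter. MBP15 is the dose lowering mean blood pressure by 15 mmHg at peak effect, derived by linear regression from three dose groups of five or six animals (mean ± SEM).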

The species entered for test [2] is Rattus norvegicus. Nature of the test: Antiaggregatory activity is expressed as dose that inhibit rat platelet aggregation induced by collagen by 50% of that of the control. In kind it is functional. In a few lines:
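Male Wistar rats (250–350 g) under ether anesthesia were bled from the abdominal aorta into 0.1 volume 3.13% sodium citrate. Aggregation was induced by collagen (final 5 μg/mL) and read in an aggregometer at 37 °C with stirring. The IC50 is the concentration inhibiting aggregation by 50% versus control, derived by linear regression from three dose groups of five or six animals (mean ± SEM).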

The test system of test [3] is Rattus norvegicus. Put plainly: Inhibition of ethanol induced gastric lesions in the rat following p.o. administration. The note with it: Stomach, po. It is filed as functional. In a few lines:
(§1)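 Male Sprague-Dawley rats (200–300 g) were fasted 24 h and dosed orally at 2 mL/kg, 30 min before 1 mL of 100% ethanol per rat. Animals were killed 1 h later, and stomachs were formalin-fixed, opened along the greater curvature and examined for lesions. ED50 is the dose giving 50% lesion inhibition versus control, derived by linear regression from three dose groups of eight rats each.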

Test [4] concerns Rattus norvegicus. Nature of the test: Inhibition of ethanol induced gastric lesions in the rat following p.o. administration; No effect. It is filed as functional, organism-based. Conditions: Stomach. The procedure, abridged:
as §1

The species entered for test [5] is Rattus norvegicus. Put plainly: Relative potency for hypotension in rats. In kind it is functional.
Test [6] is filed under the species Rattus norvegicus. Nature of the test: Relative potency for organ protection in rats. In kind it is functional. The procedure, abridged:
(§2)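 Relative potencies were calculated against PGE2 from the rat oral ED50 for ethanol-induced gastric lesions and the iv MBP15 hypotension dose. The ratio is organ-protective relative potency divided by hypotensive relative potency, with PGE2 set to 1.0.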

Test [7] in a line: Ratio of relative potencies of organ protection/ hypotension to that of PGE-2 in rats. It is filed as functional. In a few lines:
as §2

The species entered for test [8] is Rattus norvegicus. Nature of the test: Relative potency for antiaggregation in rats. In kind it is functional. The procedure, abridged:
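Antiaggregation relative potency was calculated against PGI2 from the IC50 for collagen-induced (5 μg/mL) aggregation of citrated rat blood, measured at 37 °C.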

Test [9] is described as follows: Ratio of relative potencies of antiaggregation/ hypotension to that of PGI-2 Na in rats.

In brackets after ≈: the same amount, converted by molar mass. Bounds are passed on as bounds.

In general, IC50 refers to the concentration needed to halve the response being measured. A higher IC50 goes with lower potency. A word on the ED50: it is the midpoint of the dose-response relation. On to `O=C(O)CCC/C=C1\CC2C[C@@H](O)[C@H](/C=C/[C@@H](O)C3Cc4ccc([N+](=O)[O-])cc4C3)C2C1` (stereo partly drawn), for which the “Dose lowering mean blood pressure by 15 mmHg” value with Rattus norvegicus [1] is 0.0085 mg/kg. In addition, the IC50 in the test listed under Rattus norvegicus [2] amounted to 0.15 µg/mL (≈ 0.34 µM). The compound further came in with an ED50 with Rattus norvegicus [3] of 0.14 mg/kg.
For the compound `O=C(O)CCC/C=C1\CC2C[C@@H](O)[C@H](/C=C/[C@@H](O)C3COC4CCCCC4O3)C2C1` (stereo partly drawn), the “Dose lowering mean blood pressure by 15 mmHg” value in the test with Rattus norvegicus [1] was 0.0135 mg/kg. The compound further gave an IC50 in the test filed under Rattus norvegicus [2] above 1 µg/mL. Also, in the test with Rattus norvegicus [3], it took a dose of 0.256 mg/kg to reach the 50% effect level (ED50).
Regarding `Cc1ccc2c(c1)OCC([C@H](O)/C=C/[C@@H]1C3C/C(=C/CCCC(=O)O)CC3C[C@H]1O)O2` (stereo partly drawn), in the test with Rattus norvegicus [1], the “Dose lowering mean blood pressure by 15 mmHg” value turned out to be 0.013 mg/kg. Also, in the test listed under Rattus norvegicus [2], inhibition was half-maximal at 0.647 µg/mL (≈ 1.51 µM) (IC50). In the test on Rattus norvegicus [3], this compound showed an ED50 of 0.11 mg/kg.
The like results for `O=C(O)COCCC1=C[C@H]2C[C@@H](O)[C@H](/C=C/[C@@H](O)C3COc4ccccc4O3)C2C1` (stereo partly drawn) were, in that order, 0.0017 mg/kg, 0.0531 µg/mL (≈ 0.128 µM) and 0.0085 mg/kg.
For `O=C(O)CCC/C=C1\CC2C[C@@H](O)[C@H](CC[C@@H](O)C3Cc4ccccc4C3)C2C1` (stereo partly drawn), the “Dose lowering mean blood pressure by 15 mmHg” value in the test with Rattus norvegicus [1] turned out to be 0.035 mg/kg. Besides, the half-inhibitory concentration (IC50) in the test filed under Rattus norvegicus [2] is 0.0764 µg/mL (≈ 0.192 µM). Further, in the test on Rattus norvegicus [4], the ED50 entry was “No effect”.
`CC(C)c1cccc2c(CC[C@H](O)/C=C/[C@@H]3C4C/C(=C/CCCC(=O)O)CC4C[C@H]3O)ccc-2c1` (stereo partly drawn): in the test with Rattus norvegicus [1], the “Dose lowering mean blood pressure by 15 mmHg” value is above 0.1 mg/kg. This compound showed an IC50 in the test listed under Rattus norvegicus [2] above 1 µg/mL. For the same compound, the ED50 entry in the test with Rattus norvegicus [4] is “No effect”.
As to `COc1ccc2c(c1)CC([C@H](O)/C=C/[C@@H]1C3C/C(=C/CCCC(=O)O)CC3C[C@H]1O)C2` (stereo partly drawn), the “Dose lowering mean blood pressure by 15 mmHg” value in the test on Rattus norvegicus [1] was 0.006 mg/kg. This compound also returned a half-inhibitory concentration (IC50) in the test filed under Rattus norvegicus [2] of 0.0705 µg/mL (≈ 0.165 µM). The same compound gave an ED50 with Rattus norvegicus [3] of 0.0143 mg/kg.
For the compound `O=C(O)COC/C=C1\CC2C[C@@H](O)[C@H](/C=C/[C@@H](O)C3COc4ccccc4O3)C2C1` (stereo partly drawn), the “Dose lowering mean blood pressure by 15 mmHg” value in the test with Rattus norvegicus [1] worked out at 0.0025 mg/kg. In the test listed under Rattus norvegicus [2], this compound had a concentration for half-maximal inhibition (IC50) of 0.582 µg/mL (≈ 1.4 µM). Also, in the test on Rattus norvegicus [3], it took a dose of 0.113 mg/kg to reach the 50% effect level (ED50).
`NC(=O)CCC/C=C1\CC2C[C@@H](O)[C@H](/C=C/[C@@H](O)C3Cc4ccccc4C3)C2C1` (stereo partly drawn): in the test on Rattus norvegicus [1], the “Dose lowering mean blood pressure by 15 mmHg” value stood at 0.0977 mg/kg. Also, in the test listed under Rattus norvegicus [2], inhibition was half-maximal at 0.0537 µg/mL (≈ 0.136 µM) (IC50). Besides, the 50% effect level with Rattus norvegicus [3] (ED50) was put at a dose of 0.113 mg/kg.
Take `O=C(O)COCCC1=C[C@H]2C[C@@H](O)[C@H](/C=C/[C@@H](O)C3Cc4ccccc4C3)C2C1` (stereo partly drawn): in the test with Rattus norvegicus [1], the “Dose lowering mean blood pressure by 15 mmHg” value was determined as 0.0022 mg/kg. Further, in the test listed under Rattus norvegicus [2], 0.0567 µg/mL (≈ 0.142 µM) corresponded to half-maximal inhibition (IC50). Further, the ED50 with Rattus norvegicus [3] was 0.0274 mg/kg.
Consider `CC1([C@H](O)/C=C/[C@@H]2C3C/C(=C/CCCC(=O)O)CC3C[C@H]2O)COc2ccccc2O1` (stereo partly drawn), for which, in the test on Rattus norvegicus [1], the “Dose lowering mean blood pressure by 15 mmHg” value is 0.0036 mg/kg. In addition, half-maximal inhibition in the test listed under Rattus norvegicus [2] (IC50) was put at 0.221 µg/mL (≈ 0.516 µM). This compound displayed a median effective dose (ED50) in the test with Rattus norvegicus [3] of 0.0142 mg/kg.
For `O=C(O)CCC/C=C1\CC2C[C@@H](O)[C@H](/C=C/[C@@H](O)C3COc4ccccc4O3)C2C1` (stereo partly drawn), the Relative potency in the test filed under Rattus norvegicus [5] is given as 0.6; in the test listed under Rattus norvegicus [6], 7.6. Moreover, in the test on Rattus norvegicus [1], the “Dose lowering mean blood pressure by 15 mmHg” value stood at 0.002 mg/kg. In addition, in the test filed under Rattus norvegicus [2], the 50% inhibitory concentration (IC50) was 0.324 µg/mL (≈ 0.781 µM). Also, the Ratio in test [7] was 12.7. For the same compound, the median effective dose (ED50) in the test with Rattus norvegicus [3] was found to be 0.0045 mg/kg.
For the compound `O=C(O)COC/C=C1\CC2C[C@@H](O)[C@H](/C=C/[C@@H](O)C3Cc4ccccc4C3)C2C1` (stereo partly drawn), the Relative potency is reported as 0.08 in the test listed under Rattus norvegicus [5] and 0.23 in the test listed under Rattus norvegicus [8]. Besides, the “Dose lowering mean blood pressure by 15 mmHg” value in the test with Rattus norvegicus [1] was 0.0038 mg/kg. In the test listed under Rattus norvegicus [2], this compound yielded a concentration for half-maximal inhibition (IC50) of 0.0153 µg/mL (≈ 0.0384 µM). This compound also returned an ED50 in the test with Rattus norvegicus [3] of 0.0675 mg/kg.
Turning to `O=C(O)CCC/C=C1\CC2C[C@@H](O)[C@H](/C=C/[C@@H](O)C3Cc4ccccc4C3)C2C1` (stereo partly drawn), the figures for the Relative potency in the test listed under Rattus norvegicus [5] and in the test listed under Rattus norvegicus [8] were 0.07 and 0.17, respectively. The “Dose lowering mean blood pressure by 15 mmHg” value in the test on Rattus norvegicus [1] is 0.0043 mg/kg. Further, the Ratio in test [9] turned out to be 2.4. The 50% inhibitory concentration (IC50) in the test listed under Rattus norvegicus [2] is 0.0204 µg/mL (≈ 0.0514 µM). Besides, the 50% effect level in the test with Rattus norvegicus [3] (ED50) was put at a dose of 0.0562 mg/kg.
Regarding `O=C(O)CCC/C=C1\CC2C[C@@H](O)[C@H](/C=C/[C@@H](O)c3ccc4c(c3)OCO4)C2C1` (stereo partly drawn), the “Dose lowering mean blood pressure by 15 mmHg” value in the test with Rattus norvegicus [1] was above 0.1 mg/kg. In the test listed under Rattus norvegicus [2], this compound returned a half-inhibitory concentration (IC50) above 1 µg/mL. For the same compound, in the test on Rattus norvegicus [4], the ED50 result was “No effect”.
